Source: ChEMBL document CHEMBL1145087 (J Med Chem, 2003)

Assays:
[1] = target: T1, Mineralocorticoid receptor (Homo sapiens) (UniProt P08235); assay: Agonistic efficacy against human Mineralocorticoid receptor; format: functional
T1 sequence (whole entry): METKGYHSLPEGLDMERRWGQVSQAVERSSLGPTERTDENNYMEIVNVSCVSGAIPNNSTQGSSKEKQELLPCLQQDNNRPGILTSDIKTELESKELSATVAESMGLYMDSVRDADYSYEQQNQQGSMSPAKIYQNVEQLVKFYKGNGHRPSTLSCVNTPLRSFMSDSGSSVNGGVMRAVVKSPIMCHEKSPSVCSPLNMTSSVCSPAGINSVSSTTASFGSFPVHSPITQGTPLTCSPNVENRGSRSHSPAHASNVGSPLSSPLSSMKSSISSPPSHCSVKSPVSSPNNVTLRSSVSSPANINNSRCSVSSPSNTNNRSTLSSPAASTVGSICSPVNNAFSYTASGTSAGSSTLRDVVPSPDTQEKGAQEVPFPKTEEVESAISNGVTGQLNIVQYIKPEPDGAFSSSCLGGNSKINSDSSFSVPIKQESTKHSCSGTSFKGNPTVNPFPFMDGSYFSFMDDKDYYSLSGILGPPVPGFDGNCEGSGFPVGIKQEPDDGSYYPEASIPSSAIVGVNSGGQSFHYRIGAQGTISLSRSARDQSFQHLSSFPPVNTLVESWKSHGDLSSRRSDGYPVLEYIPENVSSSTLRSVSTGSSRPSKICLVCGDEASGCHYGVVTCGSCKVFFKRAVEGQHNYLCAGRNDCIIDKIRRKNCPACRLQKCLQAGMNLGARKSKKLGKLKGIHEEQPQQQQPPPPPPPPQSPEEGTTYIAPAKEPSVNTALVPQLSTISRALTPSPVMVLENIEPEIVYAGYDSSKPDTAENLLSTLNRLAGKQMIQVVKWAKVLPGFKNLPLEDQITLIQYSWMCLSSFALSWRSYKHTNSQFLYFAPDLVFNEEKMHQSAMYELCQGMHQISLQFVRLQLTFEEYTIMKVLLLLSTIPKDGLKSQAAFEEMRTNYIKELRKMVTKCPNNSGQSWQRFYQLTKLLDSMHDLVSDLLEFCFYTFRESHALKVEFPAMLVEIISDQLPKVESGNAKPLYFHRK
In short: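 Cell-based cotransfection assay for hMR in 96-well format. Agonist activity is read as normalized LUC expression. Efficacy is expressed relative to the maximal LUC response to aldosterone.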

Estrogen receptor = Estrogen receptor (Homo sapiens, UniProt Q92731+P03372); assay: Antagonistic efficacy against human estrogen receptor; format: functional
In short: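 Cotransfection LUC reporter assay for hER. Antagonist efficacy is the % maximal inhibition of a standard agonist (estradiol is the reference agonist for hER) applied at its EC50.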

Homo sapiens = species on record: Homo sapiens; assay: Relative potency for human estrogen and progesterone receptors
Glucocorticoid receptor [2] = target: T2, Glucocorticoid receptor (Homo sapiens, UniProt P04150)
T2 sequence (P04150 whole entry): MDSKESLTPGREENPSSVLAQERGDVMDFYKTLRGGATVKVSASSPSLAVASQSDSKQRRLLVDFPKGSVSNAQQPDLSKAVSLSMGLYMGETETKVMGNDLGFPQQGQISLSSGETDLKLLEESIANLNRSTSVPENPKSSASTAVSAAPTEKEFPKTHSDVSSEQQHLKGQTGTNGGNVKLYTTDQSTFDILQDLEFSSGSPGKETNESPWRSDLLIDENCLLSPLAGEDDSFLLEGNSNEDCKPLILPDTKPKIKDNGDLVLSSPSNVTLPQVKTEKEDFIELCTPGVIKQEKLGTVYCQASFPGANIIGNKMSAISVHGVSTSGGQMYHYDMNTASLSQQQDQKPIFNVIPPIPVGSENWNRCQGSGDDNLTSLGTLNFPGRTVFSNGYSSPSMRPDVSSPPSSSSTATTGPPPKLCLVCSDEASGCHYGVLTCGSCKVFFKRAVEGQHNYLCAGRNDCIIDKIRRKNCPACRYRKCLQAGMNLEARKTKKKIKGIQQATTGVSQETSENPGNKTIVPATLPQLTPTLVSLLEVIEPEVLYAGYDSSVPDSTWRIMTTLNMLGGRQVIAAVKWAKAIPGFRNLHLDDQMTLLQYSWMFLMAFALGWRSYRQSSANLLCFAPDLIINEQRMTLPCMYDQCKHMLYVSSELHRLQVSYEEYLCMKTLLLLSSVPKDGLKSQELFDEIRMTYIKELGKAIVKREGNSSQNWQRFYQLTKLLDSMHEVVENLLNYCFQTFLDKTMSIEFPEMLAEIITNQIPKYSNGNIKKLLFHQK

Glucocorticoid receptor [3] = target: T2, Glucocorticoid receptor; assay: Inhibition of Dexamethasone binding to human glucocorticoid receptor expressed in baculovirus […] cells
Progesterone receptor = target: T3, Progesterone receptor (Homo sapiens, UniProt P06401); assay: Agonistic activity against human progesterone receptor in CV-1 cells; format: functional, cell-based
T3 sequence (P06401 whole entry): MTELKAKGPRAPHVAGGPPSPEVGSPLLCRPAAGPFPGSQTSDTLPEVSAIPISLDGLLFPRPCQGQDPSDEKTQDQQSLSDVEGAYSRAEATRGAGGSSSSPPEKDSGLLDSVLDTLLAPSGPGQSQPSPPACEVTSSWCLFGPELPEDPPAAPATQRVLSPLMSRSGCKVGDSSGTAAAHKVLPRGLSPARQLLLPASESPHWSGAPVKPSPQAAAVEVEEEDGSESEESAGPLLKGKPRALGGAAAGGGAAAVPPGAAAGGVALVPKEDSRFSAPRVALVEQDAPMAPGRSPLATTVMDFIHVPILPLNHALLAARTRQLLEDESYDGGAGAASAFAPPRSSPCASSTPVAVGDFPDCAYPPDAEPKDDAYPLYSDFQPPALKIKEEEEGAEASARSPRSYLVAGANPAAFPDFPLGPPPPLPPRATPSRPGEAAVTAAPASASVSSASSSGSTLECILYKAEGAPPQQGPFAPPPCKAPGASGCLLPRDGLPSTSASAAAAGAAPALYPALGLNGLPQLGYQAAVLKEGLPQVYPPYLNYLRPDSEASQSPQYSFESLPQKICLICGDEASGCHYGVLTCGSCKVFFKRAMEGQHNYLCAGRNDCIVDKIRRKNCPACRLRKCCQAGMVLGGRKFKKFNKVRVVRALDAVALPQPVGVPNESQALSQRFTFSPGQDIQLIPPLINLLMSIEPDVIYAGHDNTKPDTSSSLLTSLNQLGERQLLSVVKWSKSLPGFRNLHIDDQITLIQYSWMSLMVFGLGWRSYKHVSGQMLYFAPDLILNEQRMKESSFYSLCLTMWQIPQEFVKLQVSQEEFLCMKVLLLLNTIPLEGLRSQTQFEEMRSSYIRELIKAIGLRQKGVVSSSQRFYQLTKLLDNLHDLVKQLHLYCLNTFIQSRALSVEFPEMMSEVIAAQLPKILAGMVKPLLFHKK

Structure (SMILES) | Efficacy [1] | Efficacy (Estrogen receptor) | Ratio (Homo sapiens) | IC50 (Glucocorticoid receptor [2]) | Ki (Glucocorticoid receptor [3]) | EC50 (Progesterone receptor)
CC1=CC(C)(C)Nc2ccc3c(c21)/C(=C/c1ccncc1C)Oc1ccc(F)cc1-3 | 71% | 44% | 255 | 245 nM | 232 nM | –
CC1=CC(C)(C)Nc2ccc3c(c21)/C(=C/c1ccsc1)Oc1ccc(F)cc1-3 | 63% | 36% | > 1000 | 100 nM | 84 nM | 0.71 nM
CCc1ccccc1/C=C1\Oc2ccc(F)cc2-c2ccc3c(c21)C(C)=CC(C)(C)N3 | 50% | – | > 1000 | 77 nM | 270 nM | 2 nM
CC1=CC(C)(C)Nc2ccc3c(c21)/C(=C/c1ccccc1)Oc1c(F)cccc1-3 | > 20% | – | > 1000 | 250 nM | 321 nM | 2.1 nM
CC1=CC(C)(C)Nc2ccc3c(c21)/C(=C/c1ccccc1C)Oc1c(F)cccc1-3 | 70% | 41% | > 1000 | 297 nM | 232 nM | 1.4 nM
